Reference: ChEMBL document CHEMBL4330127, “Discovery of Novel Pyruvate Dehydrogenase Kinase 4 Inhibitors for Potential Oral Treatment of Metabolic Diseases” (J Med Chem, 2019)
The source made the active and inactive calls. The rule behind the calls is not given here.

Tests used:
HCT-116 [1] = experiment: Induction of apoptosis in human HCT116 cells assessed as live cells at 50 uM after 24 hrs by Annexin V/propidium iodide staining based flow cytometry (reference value: 84.4%); assay type: functional
HCT-116 [2] = experiment: Cell cycle arrest in human HCT116 cells assessed as accumulation at G2/M phase at 25 uM after 24 hrs in presence of oxaliplatin propidium iodide staining based flow cytometry (reference value: 28.2%); assay type: functional
In short: (§1)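 HCT116 and RKO cells were treated with compound alone or with oxaliplatin for 24 h before harvest. Cells were stained with propidium iodide, and DNA content was analysed by flow cytometry. Cell-cycle phase populations, including sub-G1, are given as percentages.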

RKO [3] = experiment: Induction of apoptosis in human RKO cells assessed as early apoptotic cells at 10 uM after 24 hrs by Annexin V/propidium iodide staining based flow cytometry (reference value: 9.62%); assay type: functional
HCT-116 [4] = experiment: Induction of apoptosis in human HCT116 cells assessed as live cells at 25 uM after 24 hrs by Annexin V/propidium iodide staining based flow cytometry (reference value: 84.4%); assay type: functional
[5] = molecular target: UDP-glucuronosyltransferase 2B7 (Homo sapiens, UniProt P16662); experiment: Inhibition of UGT2B7 in human liver microsomes assessed as reduction in naloxone 3-glucuronidation by tandem mass spectrometry analysis; assay type: ADME
Sequence of UDP-glucuronosyltransferase 2B7 (P16662 whole entry): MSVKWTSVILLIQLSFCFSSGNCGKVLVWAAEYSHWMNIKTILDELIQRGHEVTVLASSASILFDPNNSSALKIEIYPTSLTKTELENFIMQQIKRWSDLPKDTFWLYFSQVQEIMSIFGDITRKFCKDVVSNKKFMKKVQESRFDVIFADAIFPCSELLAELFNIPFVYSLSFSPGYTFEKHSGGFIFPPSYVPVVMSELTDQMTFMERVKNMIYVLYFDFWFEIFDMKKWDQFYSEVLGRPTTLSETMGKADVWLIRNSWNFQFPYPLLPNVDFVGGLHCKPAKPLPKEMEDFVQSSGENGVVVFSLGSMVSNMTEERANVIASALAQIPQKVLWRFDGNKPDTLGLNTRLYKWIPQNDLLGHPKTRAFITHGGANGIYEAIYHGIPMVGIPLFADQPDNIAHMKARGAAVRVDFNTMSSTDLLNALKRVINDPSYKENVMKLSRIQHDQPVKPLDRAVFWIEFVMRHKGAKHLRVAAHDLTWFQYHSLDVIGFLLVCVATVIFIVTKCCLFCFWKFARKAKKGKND
In short: (§2)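 Pooled human liver microsomes; test compound at final 0–50 μM in a cocktail incubation with probe substrates: midazolam 1′-hydroxylation (CYP3A), SN-38 glucuronidation (UGT1A1), trifluoperazine N-glucuronidation (UGT1A4), mycophenolic acid glucuronidation (UGT1A9), naloxone 3-glucuronidation (UGT2B7). Metabolites measured by tandem MS; IC50 determined; duplicate.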

RKO [6] = experiment: Cell cycle arrest in human RKO cells assessed as accumulation at sub-G1 phase at 25 uM after 24 hrs in presence of oxaliplatin propidium iodide staining based flow cytometry (reference value: 12%); assay type: functional; in short: as §1
CYP3A = CYP3A (Homo sapiens, UniProt P08684+P20815+P24462+Q9HB55); experiment: Inhibition of CYP3A in human liver microsomes assessed as reduction in midazolam 1'-hydroxylation by tandem mass spectrometry analysis; assay type: ADME; conditions: probe midazolam (1'-hydroxylation); in short: as §2
HCT-116 [7] = experiment: Cell cycle arrest in human HCT116 cells assessed as accumulation at G2/M phase at 50 uM after 24 hrs propidium iodide staining based flow cytometry (reference value: 22.2%); assay type: functional; in short: as §1
L929 = experiment: Cytotoxicity against mouse L929 cells; assay type: cell-based
RKO [8] = experiment: Induction of apoptosis in human RKO cells assessed as increase in Bax expression at 10 to 50 uM after 24 hrs by Western blot analysis; assay type: functional, cell-based
In short: (§3)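 HCT116 and RKO cells given a range of compound doses for 24 h; lysates probed by Western blot for apoptosis-related proteins (p53, BAX, BCLxL).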

RKO [9] = experiment: Induction of apoptosis in human RKO cells assessed as necrotic cells at 50 uM after 24 hrs by Annexin V/propidium iodide staining based flow cytometry (reference value: 0.56%); assay type: functional
RKO [10] = experiment: Cell cycle arrest in human RKO cells assessed as accumulation at G1/G0 phase at 50 uM after 24 hrs propidium iodide staining based flow cytometry (reference value: 39.9%); assay type: functional; in short: as §1
[11] = molecular target: UDP-glucuronosyltransferase 1A1 (Homo sapiens, UniProt P22309); experiment: Inhibition of UGT1A1 in human liver microsomes assessed as reduction in SN-38 glucuronidation by tandem mass spectrometry analysis; assay type: ADME; in short: as §2
Sequence of UDP-glucuronosyltransferase 1A1 (P22309 whole entry): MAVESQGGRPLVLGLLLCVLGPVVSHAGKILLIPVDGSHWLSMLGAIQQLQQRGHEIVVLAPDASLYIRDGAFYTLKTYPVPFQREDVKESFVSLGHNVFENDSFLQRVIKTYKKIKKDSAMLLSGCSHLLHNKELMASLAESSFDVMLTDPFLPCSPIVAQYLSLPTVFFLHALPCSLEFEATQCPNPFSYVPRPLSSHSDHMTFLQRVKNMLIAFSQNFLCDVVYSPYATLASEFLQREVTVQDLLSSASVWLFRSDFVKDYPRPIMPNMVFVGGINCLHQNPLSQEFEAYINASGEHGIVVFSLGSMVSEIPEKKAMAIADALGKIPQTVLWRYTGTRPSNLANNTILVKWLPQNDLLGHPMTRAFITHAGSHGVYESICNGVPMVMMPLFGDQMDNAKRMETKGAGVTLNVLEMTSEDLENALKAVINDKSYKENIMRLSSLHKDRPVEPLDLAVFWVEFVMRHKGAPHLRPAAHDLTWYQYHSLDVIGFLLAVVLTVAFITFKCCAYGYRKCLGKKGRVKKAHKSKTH

HCT-116 [12] = experiment: Cell cycle arrest in human HCT116 cells assessed as accumulation at S phase at 25 uM after 24 hrs propidium iodide staining based flow cytometry (reference value: 18%); assay type: functional; in short: as §1
Vero = experiment: Cytotoxicity against African green monkey Vero cells; assay type: cell-based; conditions: Chlorocebus sabaeus
HCT-116 [13] = experiment: Induction of apoptosis in human HCT116 cells assessed as late apoptotic cells at 10 uM after 24 hrs by Annexin V/propidium iodide staining based flow cytometry (reference value: 8.36%); assay type: functional
[14] = molecular target: UDP-glucuronosyltransferase 1A9 (Homo sapiens, UniProt O60656); experiment: Inhibition of UGT1A9 in human liver microsomes assessed as reduction in mycophenolic acid glucuronidation by tandem mass spectrometry analysis; assay type: ADME; in short: as §2
Sequence of UDP-glucuronosyltransferase 1A9 (O60656 whole entry): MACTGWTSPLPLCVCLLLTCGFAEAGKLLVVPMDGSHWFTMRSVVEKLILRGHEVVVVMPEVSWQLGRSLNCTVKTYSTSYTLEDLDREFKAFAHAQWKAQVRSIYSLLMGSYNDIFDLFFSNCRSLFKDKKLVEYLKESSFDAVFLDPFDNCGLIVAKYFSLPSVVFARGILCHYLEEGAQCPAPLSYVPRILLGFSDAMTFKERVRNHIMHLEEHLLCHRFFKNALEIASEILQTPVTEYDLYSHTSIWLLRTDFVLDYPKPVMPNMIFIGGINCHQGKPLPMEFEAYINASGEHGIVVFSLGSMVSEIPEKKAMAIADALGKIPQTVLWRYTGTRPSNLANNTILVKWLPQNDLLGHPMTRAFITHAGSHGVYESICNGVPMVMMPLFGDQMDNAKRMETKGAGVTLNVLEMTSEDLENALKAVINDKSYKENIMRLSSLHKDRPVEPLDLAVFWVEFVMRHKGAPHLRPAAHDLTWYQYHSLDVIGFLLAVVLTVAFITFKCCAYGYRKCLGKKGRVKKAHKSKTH

[15] = Tmax in rat at 10 mg/kg, po; assay type: ADME, organism-based; conditions: in vivo
HCT-116 [16] = experiment: Cell cycle arrest in human HCT116 cells assessed as accumulation at G1/G0 phase at 25 uM after 24 hrs propidium iodide staining based flow cytometry (reference value: 42%); assay type: functional; in short: as §1
RKO [17] = experiment: Induction of apoptosis in human RKO cells assessed as decrease in Bcl-XL expression at 10 to 50 uM after 24 hrs by Western blot analysis; assay type: functional, cell-based; in short: as §3
[18] = molecular target: T1, [Pyruvate dehydrogenase (acetyl-transferring)] kinase isozyme 4, mitochondrial (Homo sapiens, UniProt Q16654); experiment: Inhibition of PDK4 (unknown origin)
Target sequence in this assay (Q16654 whole entry): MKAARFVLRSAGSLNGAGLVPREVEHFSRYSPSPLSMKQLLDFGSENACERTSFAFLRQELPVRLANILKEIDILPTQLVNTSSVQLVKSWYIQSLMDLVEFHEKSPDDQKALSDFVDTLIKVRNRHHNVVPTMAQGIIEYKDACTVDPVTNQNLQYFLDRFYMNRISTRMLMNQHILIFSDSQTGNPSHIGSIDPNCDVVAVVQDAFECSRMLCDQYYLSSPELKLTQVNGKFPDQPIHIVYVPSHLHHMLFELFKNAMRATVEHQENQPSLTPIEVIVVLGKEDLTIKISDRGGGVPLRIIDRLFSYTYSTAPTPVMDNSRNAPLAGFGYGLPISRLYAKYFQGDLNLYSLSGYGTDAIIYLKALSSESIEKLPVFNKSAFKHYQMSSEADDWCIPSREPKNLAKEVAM

RKO [19] = experiment: Cell cycle arrest in human RKO cells assessed as accumulation at S phase at 25 uM after 24 hrs propidium iodide staining based flow cytometry (reference value: 19.2%); assay type: functional
[20] = molecular target: T1, [Pyruvate dehydrogenase (acetyl-transferring)] kinase isozyme 4, mitochondrial; experiment: Inhibition of PDK4 (unknown origin) at 10 uM relative to control
Target sequence in this assay (Q16654 whole entry, looked up): as the sequence (Q16654 whole entry) above

[21] = Half life in rat at 10 mg/kg, po; assay type: ADME, organism-based; conditions: in vivo
In short: (§4)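 Male rats given a single dose, 5 mg/kg intravenously or 10 mg/kg orally. Plasma PK parameters were reported as mean ± SD: AUCt, AUC∞, Cmax, Tmax, T1/2, CL, Vss and oral bioavailability F.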

HCT-116 [22] = experiment: Induction of apoptosis in human HCT116 cells assessed as early apoptotic cells at 25 uM after 24 hrs in presence of oxaliplatin by Annexin V/propidium iodide staining based flow cytometry (reference value: 7.31%); assay type: functional
HCT-116 [23] = experiment: Induction of apoptosis in human HCT116 cells assessed as necrotic cells at 10 uM after 24 hrs by Annexin V/propidium iodide staining based flow cytometry (reference value: 2.92%); assay type: functional
[24] = AUCt in rat at 5 mg/kg, iv; assay type: ADME, organism-based; conditions: in vivo; in short: as §4
RKO [25] = experiment: Induction of apoptosis in human RKO cells assessed as late apoptotic cells at 10 uM after 24 hrs by Annexin V/propidium iodide staining based flow cytometry (reference value: 7.42%); assay type: functional
HCT-116 [26] = experiment: Induction of apoptosis in human HCT116 cells assessed as increase in cleaved caspase-3 expression at 10 to 50 uM after 24 hrs by Western blot analysis; assay type: functional, cell-based; in short: as §3
RKO [27] = experiment: Induction of apoptosis in human RKO cells assessed as early apoptotic cells at 25 uM after 24 hrs by Annexin V/propidium iodide staining based flow cytometry (reference value: 9.62%); assay type: functional
[28] = molecular target: Cellular tumor antigen p53 (Homo sapiens) (UniProt P04637); experiment: Induction of p53 phosphorylation at Ser-15 residue in human RKO cells after 24 hrs by Western blot analysis; assay type: cell-based; in short: as §3
Sequence of Cellular tumor antigen p53 (Homo sapiens) (P04637 whole entry, looked up): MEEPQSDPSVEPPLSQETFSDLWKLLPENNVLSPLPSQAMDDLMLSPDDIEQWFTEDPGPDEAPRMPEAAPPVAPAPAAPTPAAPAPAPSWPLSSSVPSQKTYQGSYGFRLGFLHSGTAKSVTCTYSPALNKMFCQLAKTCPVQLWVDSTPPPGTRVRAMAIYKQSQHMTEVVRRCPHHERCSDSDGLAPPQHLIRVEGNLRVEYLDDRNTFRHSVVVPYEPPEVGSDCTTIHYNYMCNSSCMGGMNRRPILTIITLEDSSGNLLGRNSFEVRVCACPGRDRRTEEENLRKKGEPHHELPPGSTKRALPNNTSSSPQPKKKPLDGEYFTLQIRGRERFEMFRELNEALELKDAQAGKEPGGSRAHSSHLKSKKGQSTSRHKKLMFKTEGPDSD

HCT-116 [29] = experiment: Cell cycle arrest in human HCT116 cells assessed as accumulation at G2/M phase at 10 uM after 24 hrs propidium iodide staining based flow cytometry (reference value: 22.2%); assay type: functional; in short: as §1
NIH3T3 = experiment: Cytotoxicity against mouse NIH/3T3 cells; assay type: cell-based

Question: Which results are given for `Cl.O=C1c2ccccc2C(=O)c2c1cccc2-c1cnn(C2CCNCC2)c1`?
Answer: Activity (HCT-116 [1]): 21.2%; Activity (HCT-116 [2]): 33.5%; Activity (RKO [3]): 5.2%; Activity (HCT-116 [4]): 49.4%; IC50 [5]: > 50 µM; Activity (RKO [6]): 67.4%; IC50 (CYP3A): 36.6 µM; Activity (HCT-116 [7]): 5.3%; IC50 (L929): 35.8 µM; Activity (RKO [8]): Active; Activity (RKO [9]): 0.006%; Activity (RKO [10]): 3.4%; IC50 [11]: > 50 µM; Activity (HCT-116 [12]): 11.4%; IC50 (Vero): 36.4 µM; Activity (HCT-116 [13]): 7.1%; IC50 [14]: > 50 µM; Tmax [15]: 6 h; Activity (HCT-116 [16]): 19%; Activity (RKO [17]): Active; IC50 [18]: 0.084 µM; Activity (RKO [19]): 6%; inhibition [20]: 50.1%; half-life [21]: 21.6 h; Activity (HCT-116 [22]): 7.7%; Activity (HCT-116 [23]): 12.1%; AUC(0-t) [24]: 7020 ng·h/mL; Activity (RKO [25]): 11.2%; Activity (HCT-116 [26]): Active; Activity (RKO [27]): 19.3%; Activity [28]: Dose-dependent effect; Activity (HCT-116 [29]): 14.9%; IC50 (NIH3T3): 39.6 µM
